# Reference: ChEMBL document CHEMBL1155468, “Syntheses and evaluation of anticonvulsant profile and teratogenicity of novel amide derivatives of branched aliphatic carboxylic acids with 4-aminobenzensulfonamide” (J Med Chem, 2010)
# Active and inactive are the calls of the source. The calls are words filed in the database; no cut-off is given here.
# Key:
# Mus musculus [1] = assay: Anticonvulsant activity in CF1 albino mouse assessed as inhibition of subcutaneous pentylenetetrazole-induced seizures at 30 mg/kg, ip after 0.5 hrs; format: functional, organism-based; parameters: dose 30 mg/kg
# How it was run: (§1)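 Adult male CF no. 1 albino mice (18-25 g) dosed ip with compound suspended in 0.5% methylcellulose (0.01 mL/g). Convulsant: pentylenetetrazol dissolved in 0.9% saline as a 0.85% solution for mice, given subcutaneously.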
# Mus musculus [2] = assay: Anticonvulsant activity in CF1 albino mouse assessed as inhibition of subcutaneous pentylenetetrazole-induced seizures at 100 mg/kg, ip after 0.5 hrs; format: functional, organism-based; parameters: dose 100 mg/kg; how it was run: as §1
# Mus musculus [3] = assay: Anticonvulsant activity in CF1 albino mouse assessed as inhibition of subcutaneous pentylenetetrazole-induced seizures at 300 mg/kg, ip after 0.5 hrs; format: functional, organism-based; parameters: dose 300 mg/kg; how it was run: as §1
# Mus musculus [4] = assay: Anticonvulsant activity in CF1 albino mouse assessed as inhibition of subcutaneous pentylenetetrazole-induced seizures at 30 mg/kg, ip after 4 hrs; format: functional, organism-based; parameters: dose 30 mg/kg; how it was run: as §1
# Mus musculus [5] = assay: Anticonvulsant activity in CF1 albino mouse assessed as inhibition of subcutaneous pentylenetetrazole-induced seizures at 100 mg/kg, ip after 4 hrs; format: functional, organism-based; parameters: dose 100 mg/kg; how it was run: as §1
# Mus musculus [6] = assay: Teratogenic effect in SWV mouse assessed as resorptions at 141 mg/kg, ip administered on morning of day 8 of gestation; format: toxicity, organism-based; parameters: dose 141 mg/kg, route intraperitoneal; conditions: in vivo
# How it was run: (§2)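 SWV inbred mice: two-month-old nulligravid females mated overnight with males and checked for vaginal plugs next morning; gestation onset taken as 10 p.m. the previous night. On gestation day 8.5 each dam got one ip injection, 0.55–2.7 mmol/kg, in 25% aqueous Cremophor EL (vehicle controls dosed alike), 10 μL/g body weight. Litters and implants tallied; resorptions and live fetuses reported as counts with percentages.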
# Mus musculus [7] = assay: Teratogenic effect in SWV mouse assessed as resorptions at 462 mg/kg, ip administered on morning of day 8 of gestation; format: toxicity, organism-based; parameters: dose 462 mg/kg, route intraperitoneal; conditions: in vivo; how it was run: as §2
# Mus musculus [8] = assay: Teratogenic effect in SWV mouse assessed as resorptions at 279 mg/kg, ip administered on morning of day 8 of gestation; format: toxicity, organism-based; parameters: dose 279 mg/kg, route intraperitoneal; conditions: in vivo; how it was run: as §2
# Mus musculus [9] = assay: Teratogenic effect in SWV mouse assessed as fetuses with neural tube deffects at 462 mg/kg, ip administered on morning of day 8 of gestation; format: toxicity, organism-based; parameters: dose 462 mg/kg, route intraperitoneal; conditions: in vivo
# How it was run: (§3)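 Two-month-old nulligravid SWV females were mated overnight and checked for vaginal plugs the next morning; gestation onset was set at 10 p.m. the previous night. On gestation day 8.5, each dam received a single ip injection (0.55-2.7 mmol/kg range) or vehicle (25% aqueous Cremophor EL) at 10 μL/g body weight. Litters were scored for implants, resorptions, live and dead fetuses, and fetuses with neural tube defects.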
# Mus musculus [10] = assay: Teratogenic effect in SWV mouse assessed as fetuses with neural tube deffects at 279 mg/kg, ip administered on morning of day 8 of gestation; format: toxicity, organism-based; parameters: dose 279 mg/kg, route intraperitoneal; conditions: in vivo; how it was run: as §3
# Mus musculus [11] = assay: Teratogenic effect in SWV mouse assessed as live fetuses at 141 mg/kg, ip administered on morning of day 8 of gestation; format: toxicity, organism-based; parameters: dose 141 mg/kg, route intraperitoneal; conditions: in vivo; how it was run: as §3
# Mus musculus [12] = assay: Teratogenic effect in SWV mouse assessed as live fetuses at 462 mg/kg, ip administered on morning of day 8 of gestation; format: toxicity, organism-based; parameters: dose 462 mg/kg, route intraperitoneal; conditions: in vivo; how it was run: as §2
# Mus musculus [13] = assay: Teratogenic effect in SWV mouse assessed as live fetuses at 279 mg/kg, ip administered on morning of day 8 of gestation; format: toxicity, organism-based; parameters: dose 279 mg/kg, route intraperitoneal; conditions: in vivo; how it was run: as §3
# Mus musculus [14] = assay: Anticonvulsant activity in CF1 albino mouse assessed as inhibition of maximal electroshock-induced seizures at 30 mg/kg, ip after 0.5 hrs; format: functional, organism-based; parameters: dose 30 mg/kg
# How it was run: (§4)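 Test compounds suspended in 0.5% methylcellulose and given ip to adult male CF no. 1 albino mice (18-25 g) at 0.01 mL/g body weight before maximal electroshock challenge.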
# Mus musculus [15] = assay: Anticonvulsant activity in CF1 albino mouse assessed as inhibition of maximal electroshock-induced seizures at 100 mg/kg, ip after 0.5 hrs; format: functional, organism-based; parameters: dose 100 mg/kg; how it was run: as §4
# Mus musculus [16] = assay: Anticonvulsant activity in CF1 albino mouse assessed as inhibition of maximal electroshock-induced seizures at 300 mg/kg, ip after 0.5 hrs; format: functional, organism-based; parameters: dose 300 mg/kg; how it was run: as §4
# Mus musculus [17] = assay: Anticonvulsant activity in CF1 albino mouse assessed as inhibition of maximal electroshock-induced seizures at 30 mg/kg, ip after 4 hrs; format: functional, organism-based; parameters: dose 30 mg/kg; how it was run: as §4
# Mus musculus [18] = assay: Anticonvulsant activity in CF1 albino mouse assessed as inhibition of maximal electroshock-induced seizures at 100 mg/kg, ip after 4 hrs; format: functional, organism-based; parameters: dose 100 mg/kg; how it was run: as §4
# Mus musculus [19] = assay: Anticonvulsant activity in CF1 albino mouse assessed as inhibition of maximal electroshock-induced seizures at 300 mg/kg, ip after 4 hrs; format: functional, organism-based; parameters: dose 300 mg/kg; how it was run: as §4
# Mus musculus [20] = assay: Anticonvulsant activity in CF1 albino mouse assessed as inhibition of subcutaneous pentylenetetrazole-induced seizures at 300 mg/kg, ip after 4 hrs; format: functional, organism-based; parameters: dose 300 mg/kg; how it was run: as §1
# Mus musculus [21] = assay: Neurotoxicity in CF1 albino mouse assessed as motor impairment at 30 mg/kg, ip after 4 hrs; format: toxicity, organism-based; parameters: dose 30 mg/kg, route intraperitoneal; conditions: in vivo
# Mus musculus [22] = assay: Neurotoxicity in CF1 albino mouse assessed as motor impairment at 100 mg/kg, ip after 4 hrs; format: toxicity, organism-based; parameters: dose 100 mg/kg, route intraperitoneal; conditions: in vivo
# Mus musculus [23] = assay: Neurotoxicity in CF1 albino mouse assessed as motor impairment at 300 mg/kg, ip after 4 hrs; format: toxicity, organism-based; parameters: dose 300 mg/kg, route intraperitoneal; conditions: in vivo
# Rattus norvegicus [24] = organism: Rattus norvegicus; assay: Protective index, ratio of TD50 for rat to ED50 for maximal electroshock-induced rat seizure model
# Rattus norvegicus [25] = assay: Neurotoxicity in Sprague-Dawley rat assessed as motor impairment at 30 mg/kg, po after 0.25 to 4 hrs; conditions: in vivo
# Rattus norvegicus [26] = assay: Anticonvulsant activity in po dosed rat assessed as inhibition of maximal electroshock-induced seizures
# Rattus norvegicus [27] = assay: Anticonvulsant activity in Sprague-Dawley rat assessed as inhibition of maximal electroshock-induced seizures at 30 mg/kg, po after 1 hr
# Rattus norvegicus [28] = assay: Anticonvulsant activity in Sprague-Dawley rat assessed as inhibition of maximal electroshock-induced seizures at 30 mg/kg, po after 2 hrs
# Rattus norvegicus [29] = assay: Anticonvulsant activity in Sprague-Dawley rat assessed as inhibition of maximal electroshock-induced seizures at 30 mg/kg, po after 4 hrs
smiles,measurement,setting,value
CCC(C)C(=O)Nc1ccc(S(N)(=O)=O)cc1 (centres undefined),Activity,Mus musculus [1],inactive
same,Activity,Mus musculus [2],inactive
same,Activity,Mus musculus [3],inactive
same,Activity,Mus musculus [4],inactive
same,Activity,Mus musculus [5],inactive
same,Activity,Mus musculus [6],8.2%
same,Activity,Mus musculus [7],49.1%
same,Activity,Mus musculus [8],8.8%
same,Activity,Mus musculus [9],25.4%
same,Activity,Mus musculus [10],4.4%
same,Activity,Mus musculus [11],91.8%
same,Activity,Mus musculus [12],50.9%
same,Activity,Mus musculus [13],91.2%
same,Activity,Mus musculus [14],Active
same,Activity,Mus musculus [15],Active
same,Activity,Mus musculus [16],Active
same,Activity,Mus musculus [17],Active
same,Activity,Mus musculus [18],Active
same,Activity,Mus musculus [19],Active
same,Activity,Mus musculus [20],inactive
same,Activity,Mus musculus [21],Non-toxic
same,Activity,Mus musculus [22],Non-toxic
same,Activity,Mus musculus [23],Non-toxic
same,Ratio TD50/ED50,Rattus norvegicus [24],>65.7
same,Activity,Rattus norvegicus [25],Non-toxic
same,ED50,Rattus norvegicus [26],7.6 mg/kg
same,Activity,Rattus norvegicus [27],Active
same,Activity,Rattus norvegicus [28],Active
same,Activity,Rattus norvegicus [29],Active
